The source of these data is ChEMBL document CHEMBL3286393 (J Med Chem, 2014).

Calls of active or inactive are those of the source. The rule behind the calls is not given here.

By IC50 is commonly meant the concentration that inhibits the measured activity by half.

Series [1] concerns the target T1, Polyunsaturated fatty acid 5-lipoxygenase (Homo sapiens) (UniProt P09917).
T1 sequence (whole entry): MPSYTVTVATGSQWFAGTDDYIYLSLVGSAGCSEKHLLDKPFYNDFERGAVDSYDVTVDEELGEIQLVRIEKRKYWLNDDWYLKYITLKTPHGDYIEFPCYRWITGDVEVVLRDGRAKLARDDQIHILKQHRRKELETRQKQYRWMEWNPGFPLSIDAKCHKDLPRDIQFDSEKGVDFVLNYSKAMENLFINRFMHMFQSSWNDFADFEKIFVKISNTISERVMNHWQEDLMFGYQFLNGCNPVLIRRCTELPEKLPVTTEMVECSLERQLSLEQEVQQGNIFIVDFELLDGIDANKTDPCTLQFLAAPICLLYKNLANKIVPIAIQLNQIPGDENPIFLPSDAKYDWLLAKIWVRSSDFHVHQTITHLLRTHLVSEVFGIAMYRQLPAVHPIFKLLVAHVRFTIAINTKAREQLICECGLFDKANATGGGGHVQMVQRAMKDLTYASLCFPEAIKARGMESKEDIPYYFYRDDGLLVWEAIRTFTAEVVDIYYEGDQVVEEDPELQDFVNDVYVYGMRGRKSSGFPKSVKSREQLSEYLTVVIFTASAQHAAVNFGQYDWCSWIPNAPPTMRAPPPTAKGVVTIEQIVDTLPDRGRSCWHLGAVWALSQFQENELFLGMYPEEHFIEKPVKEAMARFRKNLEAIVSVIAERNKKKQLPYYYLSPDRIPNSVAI
The series can be described thus: Ratio of curcumin IC50 to compound IC50 for 5-LO-mediated LTB4 formation in LPS-stimulated human monocytes preincubated for 15 mins before arachidonic acid substrate addition measured after 30 mins by UPLC-MS/MS analysis. Type of series: cell-based.

The target in another series is T2, Prostaglandin E synthase (Homo sapiens, UniProt O14684).
T2 sequence (O14684 whole entry): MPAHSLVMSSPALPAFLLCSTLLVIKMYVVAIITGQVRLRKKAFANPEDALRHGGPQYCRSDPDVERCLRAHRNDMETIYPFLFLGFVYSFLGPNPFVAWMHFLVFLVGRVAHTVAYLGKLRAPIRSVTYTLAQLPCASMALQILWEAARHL
The series is described as follows: Inhibition of mPGES1-mediated PGE2 production in microsomes of IL-1beta stimulated human A549 cells preincubated for 15 mins by RP-HPLC analysis. Type of series: cell-based. In a few lines:
(§1)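 mPGES-1 source: microsomes of A549 cells treated 48 h with IL-1β 2 ng/mL, at 25−50 μg protein/mL in 0.1 M potassium phosphate pH 7.4 with 2.5 mM glutathione. Compound preincubation 15 min at 4 °C; PGH2 (20 μM final) for 1 min; FeCl2/citric acid stop with 11β-PGE2 internal standard. PGE2 by RP-HPLC.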

In series [2] the target is T1, Polyunsaturated fatty acid 5-lipoxygenase (Homo sapiens). The series is described as follows: Ratio of curcumin IC50 to compound IC50 for 5-LO-mediated 5-HETE formation in LPS-stimulated human monocytes preincubated for 15 mins before arachidonic acid substrate addition measured after 30 mins by UPLC-MS/MS analysis. It counts as cell-based.
Series [3] in a line: Aqueous stability of the compound in at 2 uM in 10 mM aqueous ammonium bicarbonate at pH 7.9 assessed as formation of trans-6-(4'-hydroxy-3'-methoxyphenyl)-2,4-dioxo-5-hexenal measured as residual amount of compound by reversed phase liquid chromatography-coupled mass spectrometry. The note with it: buffer, pH 7.9, 2 µM. It counts as physicochemical. The essentials:
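Compounds at 2 μM in 10 mM aqueous ammonium bicarbonate pH 7.9, incubated 30 min at 37 °C. Analysed by UPLC-MS on a C18 column, gradient acetonitrile/water with 0.07% formic acid, at 0.7 mL/min. Residual amount given as % of control; three to four independent experiments.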

Series [4] has as its target T3, Polyunsaturated fatty acid 5-lipoxygenase (Homo sapiens, UniProt P09917).
T3 sequence (P09917 whole entry): T1 sequence (whole entry)
The series is described as follows: Inhibition of 5-LO in human neutrophils using arachidonic acid as substrate preincubated for 15 mins measured after 10 mins by HPLC analysis. In a few lines:
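Fresh human neutrophils, 1 × 10⁷/mL in PBS pH 7.4 with 1 mM CaCl2 and 1 mg/mL glucose, preincubated 15 min at 37 °C. LTB4, its all-trans isomers and 5-H(P)ETE by HPLC.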

Series [5] deals with T1, Polyunsaturated fatty acid 5-lipoxygenase (Homo sapiens). The series can be described thus: Ratio of curcumin IC50 to compound IC50 for 5-LO-mediated 5,12-DiHETE formation in LPS-stimulated human monocytes preincubated for 15 mins before arachidonic acid substrate addition measured after 30 mins by UPLC-MS/MS analysis. Type of series: cell-based.
Series [6] addresses T4, Prostaglandin G/H synthase 1 (Homo sapiens, UniProt P23219). The series is described as follows: Inhibition of COX1-mediated PGD2 formation in LPS-stimulated human monocytes preincubated for 15 mins before arachidonic acid substrate addition measured after 30 mins by UPLC-MS/MS analysis. Type of series: cell-based.
Series [7] has as its target T5, Prostaglandin E synthase (Homo sapiens) (UniProt O14684).
T5 sequence (whole entry): T2 sequence (O14684 whole entry)
The series is described as follows: Inhibition of mPGES1-mediated PGE2 production in microsomes of IL-1beta stimulated human A549 cells assessed as residual activity preincubated at 10 uM for 15 mins by RP-HPLC analysis relative to control. It counts as cell-based. In a few lines: as §1

The target in series [8] is T4, Prostaglandin G/H synthase 1. The series can be described thus: Inhibition of COX1-mediated PGF2alpha formation in LPS-stimulated human monocytes preincubated for 15 mins before arachidonic acid substrate addition measured after 30 mins by UPLC-MS/MS analysis. Type of series: cell-based.
The target of series [9] is T1, Polyunsaturated fatty acid 5-lipoxygenase (Homo sapiens). The series can be described thus: Inhibition of 5-LO in human neutrophils using arachidonic acid as substrate assessed as residual activity preincubated at 10 uM for 15 mins measured after 10 mins by HPLC analysis relative to control. In a few lines:
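Fresh human neutrophils, 1 × 10⁷/mL in PBS pH 7.4 with 1 mM CaCl2 and 1 mg/mL glucose, preincubated 15 min at 37 °C. Stimulated with 2.5 μM A23187 plus 20 μM arachidonic acid for 10 min at 37 °C; methanol stop. LTB4, its all-trans isomers and 5-H(P)ETE by HPLC.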

T4 sequence (P23219 whole entry): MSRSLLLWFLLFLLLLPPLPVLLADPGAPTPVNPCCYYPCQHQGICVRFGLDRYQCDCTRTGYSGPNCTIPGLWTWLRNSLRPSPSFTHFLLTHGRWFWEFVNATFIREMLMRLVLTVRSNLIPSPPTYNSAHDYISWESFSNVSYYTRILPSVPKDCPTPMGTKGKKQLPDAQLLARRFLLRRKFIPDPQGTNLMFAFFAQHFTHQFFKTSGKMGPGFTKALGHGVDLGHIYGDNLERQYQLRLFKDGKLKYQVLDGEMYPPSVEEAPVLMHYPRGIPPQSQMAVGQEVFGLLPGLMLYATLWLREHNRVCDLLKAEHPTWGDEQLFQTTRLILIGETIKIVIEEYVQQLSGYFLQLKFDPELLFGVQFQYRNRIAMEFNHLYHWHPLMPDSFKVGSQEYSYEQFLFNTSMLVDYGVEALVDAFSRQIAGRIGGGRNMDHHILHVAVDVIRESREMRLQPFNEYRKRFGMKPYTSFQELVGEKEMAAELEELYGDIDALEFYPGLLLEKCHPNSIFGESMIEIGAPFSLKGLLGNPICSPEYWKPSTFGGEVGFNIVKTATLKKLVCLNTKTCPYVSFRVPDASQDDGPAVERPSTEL

As to `COc1cc(/C=C/C(=O)/C=C/c2cc(CC=C(C)C)c(O)c(OC)c2)cc(CC=C(C)C)c1O`, the Ratio IC50 in [1], in [2] and in series [5] was 2 in each case. The IC50 on Prostaglandin E synthase (read-out: IC50) is 1500 nM; in series [4], 1700 nM. In addition, the Stability entry in series [3] was “Unstable”.
Turning to `COc1cc(/C=C/c2cc(/C=C/c3ccc(O)c(OC)c3)[nH]n2)ccc1O` [CURCUMIN PYRAZOLE], the Ratio IC50 in series [1], in series [2] and in series [5] was 2 in each case. Besides, the inhibition entry in series [6] and in series [8] was “Active” each time. Also, the Stability entry in [3] is “Unstable”. In series [7], the Activity is 54.8%. Further, in series [4], half-maximal inhibition (IC50) was put at 700 nM.
Take `COc1cc(/C=C/C(=O)CC(=O)c2ccc(O)c(OC)c2)ccc1O`: the Stability in series [3] was 72%. Moreover, the Activity in [7] was determined as 72.6%. In addition, the IC50 in series [4] turned out to be 9900 nM.
For `COc1cc(CCC(=O)CC(=O)CCc2ccc(O)c(OC)c2)ccc1O` [TETRAHYDROCURCUMIN], on Prostaglandin E synthase (a549), the IC50 result was “Not Active”. Further, in series [3], the Stability result was “Unstable”. In addition, in series [9], the Activity was determined as 70.1%.
As for `COc1cc(/C=C/C(=O)CC(=O)/C=C/c2ccc(O)c(OC)c2)ccc1O` [CURCUMIN], the IC50 on Prostaglandin E synthase (read-out: IC50) is 600 nM. Besides, the inhibition result in series [6] and in series [8] was “Active” throughout. Moreover, the Stability in series [3] is on record as 41.6%.
As for `COc1cc(/C=C/c2cc(/C=C/c3cc(CC=C(C)C)c(O)c(OC)c3)[nH]n2)cc(CC=C(C)C)c1O`, the values for the half-maximal inhibitory concentration (IC50) in [6], in series [4] and in [8] were greater than 10000 nM, 800 nM and greater than 10000 nM, respectively. The Stability entry in [3] is “Unstable”. In [7], the Activity is 68%.
For `COc1cc(/C=C/c2cc(-c3ccc(O)c(OC)c3)[nH]n2)ccc1O`, the Ratio IC50 in series [1], in series [2] and in series [5] was 2 each time. The inhibition result in series [6] and in [8] was “Active” in each case. Besides, the Stability entry in series [3] is reported as “Unstable”. Besides, the Activity in [7] came out at 62.2%. In series [4], it took 1900 nM to reach half-maximal inhibition (IC50).
As to `COc1cc(/C=C/C(=O)CC(=O)/C=C/c2cc(CC=C(C)C)c(O)c(OC)c2)cc(CC=C(C)C)c1O`, the Stability entry in [3] is recorded as “Unstable”. In addition, the Activity in series [7] worked out at 59.6%; in [9] it was 74.3%.
With `COc1cc(/C=C/C(=O)/C=C/c2ccc(O)c(OC)c2)ccc1O`, the figures for the IC50 entry (on Prostaglandin E synthase (a549); in [4]) were “Not Active” and 5200 nM, respectively. Moreover, the Stability entry in series [3] was “Unstable”.
